The values that follow come from paper PMC5395305 (Bioorganic & medicinal chemistry letters, 2017).

The subject of data set [1] is bleomycin-induced dermal fibrosis. The note with it: mice, 14 days of IP dosing, 100 mg/kg bid; cited from earlier work.
For data set [2], the system named is ACTA2 expression. The data set can be described thus: ACTA2 mRNA expression. The data set is classed as cell-based. To be noted: Homo sapiens, Fibroblast, 24 h, read-out: ACTA2 (%ctrl), inhibition of ACTA2 expression (percent control), TGF-β-stimulated human dermal fibroblasts, 10 μM, 24 hrs, mean of n=3.
In data set [3] the test system is conjunctival fibrosis (scar tissue formation). To be noted: preclinical model of conjunctival fibrosis; ref 18 (Yu-Wai-Man et al); cited from earlier work.
Data set [4] is described as follows: Stability to incubation with mouse liver microsomes. Format: in vitro ADME. To be noted: relative to 1. (Liver microsomes are a subcellular fraction often used to study metabolism.)
The subject of data set [5] is bleomycin-induced dermal fibrosis. The data set can be described thus: Bleomycin-induced dermal fibrosis in mice. The data set is classed as in vivo. The note with it: PO 50 mg/kg qd, 14 days, vs bleomycin treatment alone. Put shortly: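 Three groups of mice (n=8) were treated daily for 14 days. Controls received intracutaneous PBS. The bleomycin group received intracutaneous bleomycin with concurrent oral gavage of vehicle. The treated group received intracutaneous bleomycin with concurrent oral gavage of test compound at 50 mg/kg. Read-outs were dermal thickness and hydroxyproline content, each compared with bleomycin alone.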

In data set [6] the test system is Rho/MRTF/SRF pathway (SRE.L promoter luciferase reporter). The data set can be described thus: Inhibition of Gα12-stimulated SRE.Luciferase activity in HEK293T cells. Format: cell-based. The essentials: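 HEK293T cells were transfected with a luciferase reporter driven by the MRTF-selective SRE.L promoter. Reporter activity was Gα12-stimulated, and inhibition of luciferase signal by test compound was measured. Values are means of n ≥ 3.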

Regarding `O=C(Nc1ccc(Cl)cc1)C1CCCN(C(=O)c2cccc(-c3ccco3)c2)C1` (centres unmarked) [Cmpd 1], the “Effect on development of bleomycin-induced dermal fibrosis” value in data set [1] is recorded as “can attenuate the development of bleomycin-induced dermal fibrosis”.

Consider `O=C(Nc1ccc(Cl)cc1)C1CN(C(=O)c2cccc(-c3ccco3)c2)CC(F)(F)C1` (centres unmarked) [Cmpd 8a], for which the mrna remaining at 10 µM in data set [2] stood at 9%. Moreover, the “Effect on scar tissue formation” value in data set [3] is given as “prevent scar tissue formation”. Also, the “Lengthening of half-time in MLM (factor)” value in data set [4] is “three”.

For the compound `O=C(Nc1ccc(Cl)cc1)C1CN(C(=O)c2cccc(-c3ccncc3)c2)CC(F)(F)C1` (centres unmarked) [Cmpd 8f], in data set [5], the “Reduction of bleomycin-induced increase in dermal thickness” value was −55% and the “Reduction of bleomycin-induced increase in hydroxyproline content” value is −62%.

For the compound `C=C1CC(C(=O)Nc2ccc(Cl)cc2)CN(C(=O)c2cccc(-c3ccco3)c2)C1` (centres unmarked) [Cmpd 23], the “Improvement of SRE.L potency” value in data set [6] (relative to 5-carbonyl/parent series) is listed as around 10 fold.

As to `CN(C(=O)C1CCCN(C(=O)c2cccc(-c3ccco3)c2)C1)c1ccc(Cl)cc1` (centres unmarked) [Cmpd 26], the “Reduction of SRE.L activity” value in data set [6] (relative to 1) is recorded as 10 fold.
